Calls of active or inactive are those of the source. The calls are words filed in the database; no cut-off is given here.
Key:
Cholinesterase = Cholinesterase (Equus caballus, UniProt P81908); experiment: Inhibition of equine serum BuChE using […] as substrate preincubated for 10 mins followed by substrate addition by Ellman's method
Acetylcholinesterase [1] = target: T1, Acetylcholinesterase (Homo sapiens, UniProt P22303); experiment: Inhibition of human erythrocyte AChE using acetylthiocholine iodide as substrate preincubated for 10 mins followed by substrate addition by Ellman's method
[2] = Antioxidant activity assessed as trolox equivalent of ABTS radical cation scavenging activity incubated for 24 hrs by UV-Vis spectrophotometric analysis; type: functional
[3] = Antioxidant activity assessed as decrease in ABTS radical cation scavenging activity incubated for 24 hrs by UV-Vis spectrophotometric analysis; type: functional
Liver carboxylesterase = target: T2, Liver carboxylesterase (Sus scrofa, UniProt Q29550); experiment: Inhibition of porcine liver carboxylesterase using 4-NPA as substrate preincubated for 10 mins followed by substrate addition by spectrophotometric analysis; type: tissue-based
T2 sequence (Q29550 whole entry): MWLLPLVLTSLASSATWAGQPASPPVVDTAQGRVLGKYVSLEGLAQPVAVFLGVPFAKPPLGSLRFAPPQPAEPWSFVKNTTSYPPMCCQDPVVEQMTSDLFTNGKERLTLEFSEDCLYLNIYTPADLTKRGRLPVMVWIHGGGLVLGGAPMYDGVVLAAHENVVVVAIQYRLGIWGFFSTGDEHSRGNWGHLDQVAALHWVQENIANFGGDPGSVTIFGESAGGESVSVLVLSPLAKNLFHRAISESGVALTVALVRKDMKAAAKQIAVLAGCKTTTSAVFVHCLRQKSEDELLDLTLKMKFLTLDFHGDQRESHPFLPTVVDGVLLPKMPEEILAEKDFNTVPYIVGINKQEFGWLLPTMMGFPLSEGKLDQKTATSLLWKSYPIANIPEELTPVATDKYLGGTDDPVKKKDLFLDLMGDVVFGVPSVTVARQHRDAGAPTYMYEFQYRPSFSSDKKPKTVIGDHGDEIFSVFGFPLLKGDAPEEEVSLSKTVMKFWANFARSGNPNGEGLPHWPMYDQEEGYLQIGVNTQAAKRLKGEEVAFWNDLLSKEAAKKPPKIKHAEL
Procedure, shortened: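 Porcine liver CES, 0.02 unit/mL, in 0.1 M K/Na phosphate pH 8.0, 25 °C; compound in DMSO (2% v/v final) preincubated 10 min, then 1 mM 4-nitrophenyl acetate; 4-nitrophenol read at 405 nm, enzyme-free blanks. Screening at 20 μM in three separate experiments; IC50 from eight concentrations between 10^-12 and 10^-4 M, residual activity relative to inhibitor-free control.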

Acetylcholinesterase [4] = target: T1, Acetylcholinesterase; experiment: Inhibition of human erythrocyte AChE at 20 uM using acetylthiocholine iodide as substrate preincubated for 10 mins followed by substrate addition by Ellman's method relative to control
Procedure, shortened: (§1)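 Single-point screen at 20 μM in 0.1 M K/Na phosphate pH 7.5, 25 °C; 0.02 unit/mL enzyme, 1 mM ATCh (AChE) or BTCh (BChE), 0.33 mM DTNB; 2% DMSO final; 10 min preincubation then substrate; activity relative to inhibitor-free control; three separate experiments.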

[5] = target: Cholinesterase (Equus caballus) (UniProt P81908); experiment: Inhibition of equine serum BuChE at 20 uM using […] as substrate preincubated for 10 mins followed by substrate addition by Ellman's method relative to control; procedure, shortened: as §1
Liver carboxylesterase 1 = target: T3, Liver carboxylesterase 1 (Homo sapiens, UniProt P23141); experiment: Inhibition of human recombinant CES1 expressed in baculovirus infected BTI insect cells using 4-NPA as substrate by spectrophotometric analysis
T3 sequence (P23141 whole entry): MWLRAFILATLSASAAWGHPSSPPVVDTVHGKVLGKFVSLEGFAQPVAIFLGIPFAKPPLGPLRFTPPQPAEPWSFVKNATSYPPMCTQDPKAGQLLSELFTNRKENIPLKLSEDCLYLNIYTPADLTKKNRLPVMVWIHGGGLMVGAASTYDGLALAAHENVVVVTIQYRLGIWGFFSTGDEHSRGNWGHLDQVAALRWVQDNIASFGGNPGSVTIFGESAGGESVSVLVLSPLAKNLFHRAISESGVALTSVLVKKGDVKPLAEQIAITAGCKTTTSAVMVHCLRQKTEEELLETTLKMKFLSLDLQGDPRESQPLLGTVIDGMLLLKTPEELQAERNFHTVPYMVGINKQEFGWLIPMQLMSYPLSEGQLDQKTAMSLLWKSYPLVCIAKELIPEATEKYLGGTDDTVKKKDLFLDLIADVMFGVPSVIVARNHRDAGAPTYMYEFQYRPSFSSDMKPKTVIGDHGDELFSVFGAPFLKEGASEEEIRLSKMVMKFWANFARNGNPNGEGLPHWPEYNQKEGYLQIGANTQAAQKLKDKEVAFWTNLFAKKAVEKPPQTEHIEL
Procedure, shortened: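 Recombinant hCES1 (baculovirus/BTI insect cells), 0.02 unit/mL, in 0.1 M K/Na phosphate pH 7.4, 25 °C; compound (DMSO, 2% v/v final) preincubated 10 min, then 1 mM 4-nitrophenyl acetate added; 4-nitrophenol release read at 405 nm against enzyme-free blank. IC50 from eight concentrations (10^-12–10^-4 M) relative to inhibitor-free control.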

[6] = Cytotoxicity against human FetMSC cells assessed as reduction in cell viability after 72 hrs by MTT assay; type: cell-based
Procedure, shortened: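 Human fetal MSC (bone-marrow fibroblast-like, nonimmortalized; ≤10–15 passages) grown in F12/DMEM with 10% FBS, 3 mM L-glutamine, penicillin/streptomycin. Seeded at 6×10^3 cells/well; after 24 h, medium replaced with compound at 100, 250, 500 μM for 72 h; controls 0.1% DMSO. MTT 0.5 mg/ml for 4 h, formazan dissolved in DMSO, read at 570 nm; control = 100%.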

[7] = Acute toxicity in ip dosed CD-1 mouse observed for 14 days; type: organism-based; conditions: in vivo, time 14 day
Procedure, shortened: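 CD-1 mice given compound intraperitoneally in 2% (w/v) starch mucilage, three animals per dose group; lethality observed over 14 days; procedure based on OECD recommendations.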

Chain of Cholinesterase (P81908 whole entry): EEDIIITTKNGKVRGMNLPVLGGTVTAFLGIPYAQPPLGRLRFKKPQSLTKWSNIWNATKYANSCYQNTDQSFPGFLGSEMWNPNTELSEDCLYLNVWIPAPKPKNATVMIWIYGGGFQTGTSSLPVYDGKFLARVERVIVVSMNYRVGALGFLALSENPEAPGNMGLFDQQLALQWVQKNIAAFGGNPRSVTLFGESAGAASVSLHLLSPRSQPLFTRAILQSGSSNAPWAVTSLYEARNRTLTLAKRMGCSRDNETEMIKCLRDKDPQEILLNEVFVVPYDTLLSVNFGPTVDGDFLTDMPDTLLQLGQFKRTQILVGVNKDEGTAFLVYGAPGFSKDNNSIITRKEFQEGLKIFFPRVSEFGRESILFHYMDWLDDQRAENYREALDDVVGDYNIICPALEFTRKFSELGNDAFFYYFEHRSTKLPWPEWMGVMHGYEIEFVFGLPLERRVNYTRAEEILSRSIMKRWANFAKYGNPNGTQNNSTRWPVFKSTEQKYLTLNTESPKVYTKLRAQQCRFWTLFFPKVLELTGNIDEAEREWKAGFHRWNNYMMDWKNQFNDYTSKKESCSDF
Chain of Cholinesterase (Equus caballus) (P81908 whole entry): as above
T1 sequence (P22303 whole entry): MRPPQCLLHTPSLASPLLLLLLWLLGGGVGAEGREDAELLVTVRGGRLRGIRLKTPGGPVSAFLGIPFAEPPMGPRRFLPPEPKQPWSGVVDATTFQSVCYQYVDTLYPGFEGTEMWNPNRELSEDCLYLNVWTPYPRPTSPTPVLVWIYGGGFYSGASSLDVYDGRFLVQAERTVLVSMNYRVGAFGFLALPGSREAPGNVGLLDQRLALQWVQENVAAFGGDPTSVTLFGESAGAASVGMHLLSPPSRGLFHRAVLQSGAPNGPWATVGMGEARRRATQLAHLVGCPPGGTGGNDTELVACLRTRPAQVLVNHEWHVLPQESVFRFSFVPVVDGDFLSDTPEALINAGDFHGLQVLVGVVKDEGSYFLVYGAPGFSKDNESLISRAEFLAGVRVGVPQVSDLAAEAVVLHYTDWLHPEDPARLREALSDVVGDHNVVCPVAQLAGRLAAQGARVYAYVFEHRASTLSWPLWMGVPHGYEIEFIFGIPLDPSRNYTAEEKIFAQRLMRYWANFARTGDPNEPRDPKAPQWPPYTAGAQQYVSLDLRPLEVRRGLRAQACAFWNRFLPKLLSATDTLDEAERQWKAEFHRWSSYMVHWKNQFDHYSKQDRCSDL

Row | Compound | IC50 (Cholinesterase) | IC50 (Acetylcholinesterase [1]) | Activity [2] | IC50 [3] | IC50 (Liver carboxylesterase) | inhibition (Acetylcholinesterase [4]) | inhibition [5] | IC50 (Liver carboxylesterase 1) | IC50 [6] | LD50 at 336 h [7]
1 | CCOC(=O)/C(=N\Nc1ccc(C(=O)OCC)cc1)C(=O)C(F)(F)F | 19.6 µM | 3.79 µM | 0.1 | 193 µM | 0.0471 µM | – | – | – | – | –
2 | O=[N+]([O-])c1ccc(OP(=O)(O)Oc2ccc([N+](=O)[O-])cc2)cc1 | – | – | – | – | – | inactive | inactive | – | – | –
3 | COC(=O)/C(=N\Nc1ccccc1)C(=O)C(F)(F)F | 14.5 µM | 20.1 µM | 0.78 | 26.6 µM | 0.0555 µM | – | – | 0.0115 µM | – | –
4 | CCOC(=O)/C(=N\Nc1ccccc1[N+](=O)[O-])C(=O)C(F)(F)F | 8.06 µM | 0.759 µM | 0.04 | – | 0.00495 µM | – | – | 0.0241 µM | > 500 µM | 300 mg/kg
5 | Cc1ccc(N/N=C(\C(=O)c2ccccc2)C(=O)C(F)(F)F)cc1 | – | – | 1.7 | 12.8 µM | 5.54 µM | 9.1% | 19.4% | – | – | –
6 | O=C1O[C@H]([C@@H](O)CO)C(O)=C1O [ASCORBIC ACID] | – | – | 0.98 | 21.6 µM | – | – | – | – | – | –
7 | CCOC(=O)/C(=N\Nc1ccccc1C(=O)OCC)C(=O)C(F)(F)F | 0.122 µM | 0.481 µM | 0.04 | – | 0.0416 µM | – | – | – | – | –
8 | Oc1ccccc1O [CATECHOL] | – | – | 1.2 | 16.4 µM | – | – | – | – | – | –
9 | Cc1c(C)c2c(c(C)c1O)CCC(C)(C(=O)O)O2 (centres undefined) [TROLOX] | – | – | 1 | 20.4 µM | – | – | – | – | – | –
10 | CCOC(=O)/C(=N\Nc1ccc(OC)cc1)C(=O)C(F)(F)F | – | 4.62 µM | 1 | 19.3 µM | 0.0131 µM | – | 24.3% | 0.00429 µM | – | –
11 | CC(=O)/C(=N\Nc1ccc(C)cc1)C(=O)C(F)(F)F | – | – | 1.33 | 15.6 µM | 56.6 µM | 11% | 13.4% | – | – | –
12 | CCOC(=O)/C(=N\Nc1ccc(C)cc1)C(=O)C(F)(F)C(F)(F)F | 31.1 µM | – | 0.36 | 55.2 µM | 0.164 µM | 11.5% | – | 0.0474 µM | – | –
13 | CCOC(=O)/C(=N\Nc1ccc(C)cc1)C(=O)C(F)(F)C(F)(F)C(F)(F)F | 42.1 µM | – | 0.3 | 62.3 µM | 0.102 µM | 23.6% | – | – | – | –
14 | CCOC(=O)/C(=N\Nc1ccc(F)cc1)C(=O)C(F)(F)F | 11.3 µM | 2.67 µM | 0.6 | 35.3 µM | 0.00716 µM | – | – | 0.0223 µM | > 500 µM | –
15 | CCOC(=O)/C(=N\Nc1ccc(C)cc1)C(=O)C(F)(F)C(F)(F)C(F)(F)C(F)(F)F | – | – | 0.26 | 66.6 µM | 0.0893 µM | 17.2% | 4% | – | – | –
16 | CCOC(=O)/C(=N\Nc1ccc(C)cc1)C(=O)C(F)F | – | – | 0.37 | 53.3 µM | 3.23 µM | 18.2% | 12.4% | – | – | –
17 | COC(=O)/C(=N\Nc1ccc(OC)cc1)C(=O)C(F)(F)F | 49.6 µM | 30.3 µM | 0.97 | 22.5 µM | 0.0467 µM | – | – | 0.0213 µM | – | –
18 | COC(=O)/C(=N\Nc1ccccc1[N+](=O)[O-])C(=O)C(F)(F)F | 45.1 µM | 20.9 µM | 0.03 | – | 0.00765 µM | – | – | 0.102 µM | > 500 µM | 300 mg/kg
19 | COC(=O)/C(=N\Nc1ccc(OC)cc1)C(=O)C(F)(F)C(F)(F)C(F)(F)F | – | – | 0.4 | 50.3 µM | 0.103 µM | 7.1% | 21.2% | 0.111 µM | – | –
20 | COC(=O)/C(=N\Nc1ccc(C)cc1)C(=O)C(F)F | – | – | 0.38 | 52.6 µM | 1.57 µM | 5.8% | 2.3% | – | > 500 µM | –

From ChEMBL document CHEMBL4819068, “Novel potent bifunctional carboxylesterase inhibitors based on a polyfluoroalkyl-2-imino-1,3-dione scaffold” (Eur J Med Chem, 2021)
